Measured values taken from ChEMBL document CHEMBL2417518, “Vinyl sulfone-based peptidomimetics as anti-trypanosomal agents: design, synthesis, biological and computational evaluation” (J Med Chem, 2013).
pEC50, pIC50: −log10 of the molar value. Activity calls are given as the source filed them. No cut-off for these calls is given here.

Tests used:
[1] = Selectivity for bloodstream form of Trypanosoma brucei brucei MITat1.1 over human HL60 cells; set-up: species or system HL-60
Summary of the method: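 Both were measured by seeding at 2×10^5 cells/ml with varying inhibitor concentrations, reading absorbance at 540 and 595 nm, and comparing to inhibitor-free controls.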

[2] = test system: Trypanosoma brucei brucei; test: Antitrypanosomal activity against bloodstream form of Trypanosoma brucei brucei MITat1.1 after 24 hrs by Alamar Blue assay
[3] = test system: Trypanosoma brucei brucei; test: Antitrypanosomal activity against bloodstream form of Trypanosoma brucei brucei MITat1.1 after 6 to 8 hrs by Alamar Blue assay; assay type: functional, organism-based; details: in the assay text read “after 24 hrs” for “after 6 to 8 hrs”
Summary of the method: (§1)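 T. b. brucei MITat1.1 cultured in HMI-9 with 10% heat-inactivated FBS, subcultured 1:10 every 24 h to stay in log phase, 37°C, 5% CO2. Seeded at 2×10^5 cells/ml with varying inhibitor concentrations or DMSO alone. Alamar Blue added after 6-8 h, total incubation 24 h. Absorbance read at 540 and 595 nm. EC50 from 4-parameter logistic fit of percent inhibition versus controls.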

HL-60 = test: Cytotoxicity against human HL60 cells after 48 hrs by Alamar Blue assay; assay type: cell-based; details: hl-60, 48 h
Summary of the method: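 HL-60 cells grown in RPMI-1640 with 10% heat-inactivated FBS, penicillin/streptomycin and 2 mM L-glutamine, 37°C, 5% CO2. Seeded at 2×10^5 cells/ml with varying inhibitor concentrations or DMSO alone. Alamar Blue added after 30-32 h, total incubation 48 h. Absorbance read at 540 and 595 nm. EC50 derived from percent signal inhibition versus inhibitor-free controls.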

[4] = test system: Trypanosoma brucei brucei; test: Antitrypanosomal activity against bloodstream form of Trypanosoma brucei brucei; assay type: functional, organism-based; summary of the method: as §1
[5] = test system: Trypanosoma brucei brucei; test: Antitrypanosomal activity against bloodstream form of Trypanosoma brucei brucei MITat1.1 assessed as increase in multinucleate cells at 55.6 uM after 24 hrs by epifluorescence microscopy relative to untreated control; assay type: functional, organism-based
Summary of the method: (§2)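 Trypanosomes exposed to the stated concentration at 37°C for 24 h, then fixed 10 min at 37°C in 3% (w/v) paraformaldehyde (final). Washed in PBS with 15 mM sodium azide, then in water, and settled on poly-L-lysine coated coverslips. Kinetoplast/nucleus counts and morphology scored by epifluorescence microscopy against an untreated control.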

[6] = test system: Trypanosoma brucei brucei; test: Antitrypanosomal activity against bloodstream form of Trypanosoma brucei brucei MITat1.1 assessed as bigeye phenotype at 55.6 uM after 24 hrs by epifluorescence microscopy relative to untreated control; assay type: functional, organism-based; summary of the method: as §2
[7] = test system: Trypanosoma brucei brucei; test: Antitrypanosomal activity against bloodstream form of Trypanosoma brucei brucei MITat1.1 assessed as bigeye phenotype at 0.78 uM after 24 hrs by epifluorescence microscopy relative to untreated control; assay type: functional, organism-based; summary of the method: as §2
[8] = test system: Trypanosoma brucei brucei; test: Antitrypanosomal activity against bloodstream form of Trypanosoma brucei brucei MITat1.1 assessed as increase in multinucleate cells at 0.78 uM after 24 hrs by epifluorescence microscopy relative to untreated control; assay type: functional, organism-based; summary of the method: as §2

In the case of `CC(C)(C)OC(=O)NCCCC[C@@H](/C=C/S(=O)(=O)c1ccccc1)NC(=O)[C@@H]1CCCN1C(=O)OCc1ccccc1`, the Selectivity ratio [1] was greater than 5.7, the pEC50 [2] was 5.00 and the Activity [3] was “Dose-dependent effect”.
For `CC(C)(C)OC(=O)NCCCC[C@@H](/C=C/C(=O)c1ccccc1)NC(=O)[C@H](Cc1ccccc1)NC(=O)OCc1ccccc1`, the Selectivity ratio [1] was greater than 67.1, the Activity (HL-60) was “Toxic” and the Activity [3] was “Dose-dependent effect”. The pEC50 [3] was 6.09.
`CN1CCN(C(=O)N[C@@H](Cc2ccccc2)C(=O)N[C@H](/C=C/S(=O)(=O)c2ccccc2)CCc2ccccc2)CC1` [K-777] showed a pIC50 [4] of 7.00, a Selectivity ratio [1] greater than 9.9 and a pEC50 [2] of 5.25. For the same compound, the Activity [5] was “Active”, the Activity [6] was “Active” and the Activity [3] was “Dose-dependent effect”.
In the case of `CC(C)(C)OC(=O)NCCCC[C@@H](/C=C/S(=O)(=O)c1cccc2ccccc12)NC(=O)[C@H](Cc1ccccc1)NC(=O)OCc1ccccc1`, the Selectivity ratio [1] was greater than 80.1, the pEC50 [2] was 6.17 and the Activity [3] was “Dose-dependent effect”.
In the case of `CC(C)C[C@H](NC(=O)OCc1ccccc1)C(=O)N[C@H](/C=C/S(=O)(=O)c1ccccc1)CCCCNC(=O)OC(C)(C)C`, the Selectivity ratio [1] was greater than 46.6, the Activity [3] was “Dose-dependent effect” and the pEC50 [3] was 5.93.
For `O=C(N[C@@H](Cc1ccccc1)C(=O)N[C@H](/C=C/S(=O)(=O)c1ccccc1)CCCCNS(=O)(=O)c1cccc2ccccc12)OCc1ccccc1`, the Selectivity ratio [1] was greater than 785.7, the Activity [7] was “Active” and the Activity [8] was “Active”. For the same compound, the Activity [3] was “Dose-dependent effect” and the pEC50 [3] was 7.15.
With `CC(C)(C)OC(=O)NCCCC[C@@H](/C=C/S(=O)(=O)c1ccc2ccccc2c1)NC(=O)[C@H](Cc1ccccc1)NC(=O)OCc1ccccc1` the Selectivity ratio [1] was greater than 53.4, the Activity [3] was “Dose-dependent effect” and the pEC50 [3] was 5.99.
For `Cc1ccc(S(=O)(=O)NCCCC[C@@H](/C=C/S(=O)(=O)c2ccccc2)NC(=O)[C@H](Cc2ccccc2)NC(=O)OCc2ccccc2)cc1`, the Selectivity ratio [1] was greater than 220, the Activity [3] was “Dose-dependent effect” and the pEC50 [3] was 6.60.
For `Cl.NCCCC[C@@H](/C=C/S(=O)(=O)c1ccccc1)NC(=O)[C@H](Cc1ccccc1)NC(=O)OCc1ccccc1`, the Selectivity ratio [1] was greater than 2.4, the Activity [3] was “Dose-dependent effect” and the pEC50 [3] was 4.65.
In the case of `CC(C)(C)OC(=O)NCCCC[C@@H](/C=C/S(=O)(=O)c1ccccc1)NC(=O)[C@H](Cc1ccccc1)NC(=O)OCc1ccccc1`, the Selectivity ratio [1] was greater than 83, the pEC50 [2] was 6.18 and the Activity [3] was “Dose-dependent effect”.
In the case of `COc1cc(Br)c(S(=O)(=O)NCCCC[C@@H](/C=C/S(=O)(=O)c2ccccc2)NC(=O)[C@H](Cc2ccccc2)NC(=O)OCc2ccccc2)cc1OC`, the Selectivity ratio [1] was greater than 177.4, the Activity [3] was “Dose-dependent effect” and the pEC50 [3] was 6.51.
In the case of `CC(C)(C)OC(=O)NCCCC[C@@H](CCS(=O)(=O)c1ccccc1)NC(=O)[C@H](Cc1ccccc1)NC(=O)OCc1ccccc1`, the Selectivity ratio [1] was greater than 2.1, the pEC50 [2] was 4.58 and the Activity [3] was “Dose-dependent effect”.
